These results are taken from ChEMBL document CHEMBL1795205, “The new 5- or 6-azapyrimidine and cyanuric acid derivatives of l-ascorbic acid bearing the free C-5 hydroxy or C-4 amino group at the ethylenic spacer: CD-spectral absolute configuration determination and biological activity evaluations” (Eur J Med Chem, 2011).

One experiment deals with SW-620. The experiment is described as follows: Cytostatic activity against human SW620 cells assessed as inhibition of cell proliferation after 72 hrs by MTT assay. Format: functional, cell-based. Particulars: SW-620, 72 h. The method, boiled down: (§1)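 Monolayer cells grown in DMEM with 10% FBS were seeded on day 0 at 3000–6000 cells/well, set by each line's doubling time. Agents were added the next step in five 10-fold dilutions (0.01–100) for 72 h, with DMSO ≤0.1% and a solvent control. MTT absorbance was converted to percentage growth versus untreated wells on the same plate. Where all PGs exceeded 50, the top concentration was reported as ">". ANOVA/Tukey, p<0.05.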
A general note: Tetrazolium dyes change colour on reduction, which living cells bring about.

The subject of another experiment is MIA PaCa-2. The experiment is described as follows: Cytostatic activity against human MIAPaCa2 cells assessed as inhibition of cell proliferation after 72 hrs by MTT assay. Format: functional, cell-based. The following applies: MIA PaCa-2, 72 h. The method, boiled down:
as §1

For a further experiment, the system named is WI-38. The experiment is described as follows: Cytotoxicity against human WI38 cells assessed as inhibition of cell proliferation after 72 hrs by MTT assay. It counts as cell-based. The following applies: WI-38, 72 h. The gist of the method: as §1
A further experiment relates to HeLa. Kind of experiment: Cytostatic activity against human HeLa cells assessed as inhibition of cell proliferation after 72 hrs by MTT assay. It counts as functional, cell-based. The method, boiled down:
as §1

In another experiment the test system is MCF7. Kind of experiment: Cytostatic activity against human MCF7 cells assessed as inhibition of cell proliferation after 72 hrs by MTT assay. Format: functional, cell-based. The following applies: MCF7, 72 h. The method, boiled down: as §1
The subject of the next experiment is HepG2. The experiment is described as follows: Cytostatic activity against human HepG2 cells assessed as inhibition of cell proliferation after 72 hrs by MTT assay. It counts as functional, cell-based. Particulars: HepG2, 72 h. The gist of the method:
as §1

Where only a bound is given, the exact number is not on record here.

Regarding `NC1(CCn2cc(F)c(=O)[nH]c2=O)OC(=O)C(OCc2ccccc2)=C1OCc1ccccc1` (racemic), the IC50 (usually the concentration needed to halve the response being measured) in the experiment with SW-620 was over 100 µM; in the experiment on MIA PaCa-2 it was over 100 µM; in the experiment with WI-38, 36.2 µM; in the experiment on HeLa, over 100 µM; in the experiment on MCF7, 20.9 µM; with HepG2 it was 42.8 µM.

On to `O=C1O/C(=C\Cn2c(=O)[nH]c(=O)[nH]c2=O)C(OCc2ccccc2)=C1OCc1ccccc1`, for which the IC50 is over 100 µM in the experiment with SW-620; 37.9 µM in the experiment with MIA PaCa-2; over 100 µM with HeLa; 17.8 µM in the experiment on MCF7; 44.8 µM with HepG2.

As to `NC1(CCn2ccc(=O)[nH]c2=O)OC(=O)C(OCc2ccccc2)=C1OCc1ccccc1` (racemic), the IC50 in the experiment with SW-620, in the experiment on MIA PaCa-2, in the experiment with WI-38, in the experiment on HeLa, in the experiment on MCF7 and in the experiment with HepG2 was over 100 µM throughout.

As to `NC1(CCn2c(=O)[nH]c(=O)[nH]c2=O)OC(=O)C(OCc2ccccc2)=C1OCc1ccccc1` (racemic), the half-maximal inhibitory concentration (IC50) in the experiment with SW-620 is over 100 µM; in the experiment with MIA PaCa-2, over 100 µM; in the experiment with WI-38, over 100 µM; in the experiment with HeLa it was 77.1 µM; with MCF7 it was 84.9 µM; in the experiment on HepG2, over 100 µM.

On to `Nc1ncn(C[C@H](O)[C@H]2OC(=O)C(OCc3ccccc3)=C2OCc2ccccc2)c(=O)n1`, for which the IC50 in the experiment with SW-620 is over 100 µM; with MIA PaCa-2 it was 71.7 µM; in the experiment with WI-38, over 100 µM; with HeLa, over 100 µM; with MCF7, 73.8 µM; in the experiment on HepG2, over 100 µM.

Take `Cc1cn(CCC2(N)OC(=O)C(OCc3ccccc3)=C2OCc2ccccc2)c(=O)[nH]c1=O` (racemic): the half-inhibitory concentration (IC50) in the experiment with SW-620 was over 100 µM; with MIA PaCa-2, over 100 µM; in the experiment with WI-38, over 100 µM; with HeLa, over 100 µM; in the experiment on MCF7 it was 80.4 µM; in the experiment on HepG2, over 100 µM.

Turning to `Nc1ncn(C/C=C2\OC(=O)C(O)=C2OCc2ccccc2)c(=O)n1`, the IC50 with SW-620, with MIA PaCa-2, in the experiment with WI-38, with HeLa, in the experiment with MCF7 and with HepG2 was over 100 µM each time.

With `O=C1O[C@H]([C@@H](O)Cn2c(=O)[nH]c(=O)[nH]c2=O)C(OCc2ccccc2)=C1OCc1ccccc1`, the 50% inhibitory concentration (IC50) in the experiment on SW-620, with MIA PaCa-2, in the experiment with WI-38, in the experiment on HeLa, with MCF7 and with HepG2 was over 100 µM each time.

Turning to `O=C1O[C@H]([C@@H](O)Cn2ccc(NC(=O)c3ccccc3)nc2=O)C(OCc2ccccc2)=C1OCc1ccccc1`, the IC50 with SW-620 was over 100 µM; in the experiment on MIA PaCa-2 it was over 100 µM; with WI-38, 8.82 µM; with HeLa, 35.9 µM; with MCF7, 4.79 µM; in the experiment with HepG2 it was 62.2 µM.

In the case of `NC1(CCn2ncc(=O)[nH]c2=O)OC(=O)C(OCc2ccccc2)=C1OCc1ccccc1` (racemic), the IC50 with SW-620, with MIA PaCa-2, with WI-38, in the experiment with HeLa, with MCF7 and in the experiment with HepG2 was over 100 µM each time.

As to `Nc1ccn(C[C@H](O)[C@H]2OC(=O)C(OCc3ccccc3)=C2OCc2ccccc2)c(=O)n1`, the IC50 is over 100 µM in the experiment on SW-620; over 100 µM with MIA PaCa-2; 53.9 µM with WI-38; over 100 µM in the experiment on HeLa; 7.34 µM with MCF7; 44.3 µM with HepG2.

Turning to `Nc1ccn(CCC2(N)OC(=O)C(OCc3ccccc3)=C2OCc2ccccc2)c(=O)n1` (racemic), the half-inhibitory concentration (IC50) was over 100 µM with SW-620; over 100 µM with MIA PaCa-2; 88.9 µM in the experiment with WI-38; over 100 µM with HeLa; 32 µM with MCF7; over 100 µM with HepG2.

On to `Nc1ncn(CCC2(N)OC(=O)C(OCc3ccccc3)=C2OCc2ccccc2)c(=O)n1` (racemic), for which the IC50 in the experiment with SW-620, with MIA PaCa-2, with WI-38, in the experiment on HeLa, with MCF7 and in the experiment with HepG2 was over 100 µM throughout.

In the case of `O=C1O/C(=C\Cn2c(=O)[nH]c(=O)[nH]c2=O)C(O)=C1O`, the IC50 in the experiment on SW-620 is over 100 µM; in the experiment with MIA PaCa-2, over 100 µM; in the experiment with WI-38 it was 35.3 µM; with HeLa, over 100 µM; in the experiment on MCF7, over 100 µM; in the experiment on HepG2, over 100 µM.

On to `O=C1O/C(=C\Cn2ncc(=O)[nH]c2=O)C(OCc2ccccc2)=C1OCc1ccccc1`, for which the concentration for half-maximal inhibition (IC50) with SW-620 was determined as 36.5 µM; in the experiment on MIA PaCa-2 it was 20.4 µM; in the experiment with WI-38 it was 24.6 µM; in the experiment with HeLa, 45 µM; in the experiment with MCF7, 3.77 µM; in the experiment on HepG2, 41.3 µM.
